≈ marks a conversion by molar mass, not a printed value. Calls of active or inactive are those of the source. No cut-off for these calls is given here.
What was measured:
[1] = test system: Yarrowia lipolytica; experiment: Antifungal activity against Yarrowia lipolytica assessed as inhibition of fungal growth; format: functional
Procedure, shortened: (§1)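 MIC by DIN 58940-84 broth dilution, strains kept in log phase at 28 °C in yeast extract/peptone/glucose medium, 0.5 McFarland standard. Compounds in ethanol stock 0.8 mg/mL, tested at 50, 25 and 12.5 µg/mL in duplicate wells. Controls: sterility, ethanol-only, clotrimazole 0.5 µg/mL, ketoconazole series. MIC = lowest concentration giving visibly complete growth inhibition.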

[2] = biological target: 3-beta-hydroxysteroid-Delta(8),Delta(7)-isomerase (Homo sapiens, UniProt Q15125); experiment: Inhibition of delta8,7-sterol isomerase-mediated cholesterol biosynthesis in human HL60 cells assessed as increase in zymostenol accumulation; format: cell-based; conditions: for inhibition: HL-60
3-beta-hydroxysteroid-Delta(8),Delta(7)-isomerase, sequence (Q15125 whole entry): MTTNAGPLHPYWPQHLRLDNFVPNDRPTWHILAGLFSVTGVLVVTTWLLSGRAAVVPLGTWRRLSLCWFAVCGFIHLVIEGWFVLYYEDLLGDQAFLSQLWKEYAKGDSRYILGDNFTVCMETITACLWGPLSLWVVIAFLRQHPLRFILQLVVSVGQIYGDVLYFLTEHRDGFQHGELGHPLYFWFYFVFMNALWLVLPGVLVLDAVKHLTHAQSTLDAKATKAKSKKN
Procedure, shortened: (§2)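 HL-60 cells (10^6) incubated 24 h at 37 °C, 5% CO2 in lipid-free medium with 1% LPDS, with compound in ethanol at final 1 or 50 µM. Cells were then saponified in 1 M NaOH at 70 °C for 60 min, extracted into TBME with cholestane internal standard, and silylated with TSIM. The sterol pattern was read by GC-MS full scan, with sterols identified by retention time and MS against authentic samples.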

[3] = test system: Saccharomyces cerevisiae; experiment: Antifungal activity against Saccharomyces cerevisiae assessed as inhibition of fungal growth; format: functional; procedure, shortened: as §1
[4] = test system: Nakaseomyces glabratus; experiment: Antifungal activity against Candida glabrata assessed as inhibition of fungal growth; format: functional; procedure, shortened: as §1
[5] = test system: HL-60; experiment: Cytotoxicity against human HL60 cells by MTT assay; format: cell-based
Procedure, shortened: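 Human leukemia HL-60 cells, kept in RPMI 1640 with 10% FBS without antibiotics at 37 °C, 5% CO2. Cytotoxicity by standard Mosmann MTT test. IC50 from dose-response curves run in triplicate, reported with 95% confidence interval and R2.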

[6] = Selectivity index, ratio of cytotoxic IC50 against human HL60 cells to IC50 for delta8,7-sterol isomerase-mediated cholesterol biosynthesis in human HL60 cells; format: functional, HL-60
Procedure, shortened: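 Cytotoxicity IC50 from the HL-60 MTT test, in triplicate. Cholesterol biosynthesis IC50 came from HL-60 cells given graded inhibitor concentrations for 24 h in lipid-free medium with 1% LPDS plus 2-13C-acetate at final 62.5 µg/mL. Labelled cholesterol was measured by GC-MS (ions 372–379, 462–469), normalised to Bradford protein, and % inhibition fitted sigmoidally with bottom 0, in triplicate.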

[7] = biological target: 3-beta-hydroxysteroid-Delta(8),Delta(7)-isomerase/Delta(24)-sterol reductase (Homo sapiens) (UniProt Q15125+Q15392); experiment: Inhibition of Delta(8)-Delta(7) sterol isomerase/Delta(24)-sterol reductase-mediated cholesterol biosynthesis in human HL60 cells assessed as increase in zymostenol and zymosterol accumulation; format: cell-based; conditions: HL-60; procedure, shortened: as §2
3-beta-hydroxysteroid-Delta(8),Delta(7)-isomerase/Delta(24)-sterol reductase (Homo sapiens), sequence (Q15125 whole entry, looked up): as the sequence (Q15125 whole entry) above
3-beta-hydroxysteroid-Delta(8),Delta(7)-isomerase/Delta(24)-sterol reductase (Homo sapiens), sequence (Q15392 whole entry, looked up): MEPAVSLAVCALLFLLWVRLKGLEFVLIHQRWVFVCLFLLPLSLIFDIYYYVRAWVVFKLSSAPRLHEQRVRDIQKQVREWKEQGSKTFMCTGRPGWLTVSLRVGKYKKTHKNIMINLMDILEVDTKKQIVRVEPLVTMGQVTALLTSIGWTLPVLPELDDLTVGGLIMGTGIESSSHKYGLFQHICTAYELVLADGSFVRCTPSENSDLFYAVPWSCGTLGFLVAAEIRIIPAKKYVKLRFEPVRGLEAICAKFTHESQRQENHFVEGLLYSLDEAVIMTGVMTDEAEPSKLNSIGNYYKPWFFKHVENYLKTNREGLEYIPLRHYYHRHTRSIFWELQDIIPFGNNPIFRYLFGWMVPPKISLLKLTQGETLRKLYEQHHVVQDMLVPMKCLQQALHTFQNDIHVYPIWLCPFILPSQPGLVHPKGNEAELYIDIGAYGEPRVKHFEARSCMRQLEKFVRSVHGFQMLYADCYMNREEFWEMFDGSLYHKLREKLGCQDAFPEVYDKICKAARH

SMILES	MIC [1]	inhibition [2]	MIC [3]	MIC [4]	IC50 [2]	IC50 [5]	Ratio IC50 [6]	inhibition [7]
CC(C)CCC[C@@H](C)[C@H]1CC[C@@]2(C)[C@H](O)[C@@H](NCc3ccc(I)o3)CC[C@]12C	25 µg/mL (≈ 49.9 µM)	inactive	25 µg/mL (≈ 49.9 µM)	25 µg/mL (≈ 49.9 µM)				
CC(C)CCC[C@@H](C)[C@H]1CC[C@@]2(C)[C@H](O)[C@@H](NCc3cccc(Cl)c3Cl)CC[C@]12C	25 µg/mL (≈ 55 µM)	inactive	25 µg/mL (≈ 55 µM)	25 µg/mL (≈ 55 µM)				
C=CCCCN(Cc1ccccc1)[C@H]1CC[C@]2(C)[C@@H]([C@H](C)CCCC(C)C)CC[C@@]2(C)[C@H]1O	25 µg/mL (≈ 55.1 µM)		25 µg/mL (≈ 55.1 µM)	25 µg/mL (≈ 55.1 µM)	0.082 µM	17 µM		
Clc1ccccc1C(c1ccccc1)(c1ccccc1)n1ccnc1 [CLOTRIMAZOLE]	1 µg/mL (≈ 2.9 µM)		0.5 µg/mL (≈ 1.45 µM)	2.5 µg/mL (≈ 7.25 µM)				
CC(C)CCC[C@@H](C)[C@H]1CC[C@@]2(C)C(=O)[C@@H](NCc3cccnc3)CC[C@]12C	25 µg/mL (≈ 65 µM)	inactive	25 µg/mL (≈ 65 µM)	25 µg/mL (≈ 65 µM)				
CC(C)CCC[C@@H](C)[C@H]1CC[C@@]2(C)[C@@H](O)[C@@H](N3CCN(C)CC3)CC[C@]12C	25 µg/mL (≈ 66 µM)		25 µg/mL (≈ 66 µM)	25 µg/mL (≈ 66 µM)				
COc1ccc(CN[C@H]2CC[C@]3(C)[C@@H]([C@H](C)CCCC(C)C)CC[C@@]3(C)[C@H]2O)c(OC)c1	25 µg/mL (≈ 56.1 µM)		25 µg/mL (≈ 56.1 µM)	25 µg/mL (≈ 56.1 µM)				
CC(C)CCC[C@@H](C)[C@H]1CC[C@@]2(C)C(=O)[C@@H](N3C(C)COCC3C)CC[C@]12C (stereo not given in full)	25 µg/mL (≈ 63.8 µM)	inactive	25 µg/mL (≈ 63.8 µM)	25 µg/mL (≈ 63.8 µM)				
CC(C)CCC[C@@H](C)[C@H]1CC[C@@]2(C)[C@@H](O)[C@@H](NCc3ccccc3)CC[C@]12C	25 µg/mL (≈ 64.8 µM)		25 µg/mL (≈ 64.8 µM)	25 µg/mL (≈ 64.8 µM)	0.015 µM	8 µM		
CC(C)CCC[C@@H](C)[C@H]1CC[C@@]2(C)[C@@H](O)[C@@H](NCc3ccoc3)CC[C@]12C	25 µg/mL (≈ 66.6 µM)		25 µg/mL (≈ 66.6 µM)	25 µg/mL (≈ 66.6 µM)				
CC(C)CCC[C@@H](C)[C@H]1CC[C@@]2(C)[C@@H](O)[C@@H](NCc3cccc(Cl)c3)CC[C@]12C	25 µg/mL (≈ 59.5 µM)		25 µg/mL (≈ 59.5 µM)	25 µg/mL (≈ 59.5 µM)				
C=CCCCN(C)[C@H]1CC[C@]2(C)[C@@H]([C@H](C)CCCC(C)C)CC[C@@]2(C)[C@H]1O	25 µg/mL (≈ 66.2 µM)		25 µg/mL (≈ 66.2 µM)	25 µg/mL (≈ 66.2 µM)	0.018 µM	7 µM	390	
CC(C)CCC[C@@H](C)[C@H]1CC[C@@]2(C)[C@@H](O)[C@@H](N(C)Cc3ccccc3)CC[C@]12C	25 µg/mL (≈ 62.6 µM)		25 µg/mL (≈ 62.6 µM)	25 µg/mL (≈ 62.6 µM)	0.011 µM	7 µM	636	
CC(C)CCC[C@@H](C)[C@H]1CC[C@@]2(C)[C@@H](O)[C@@H](N(Cc3ccccc3)Cc3ccccc3)CC[C@]12C	25 µg/mL (≈ 52.5 µM)		25 µg/mL (≈ 52.5 µM)	25 µg/mL (≈ 52.5 µM)	> 1 µM	27 µM		
Cc1cccc(N[C@H]2CC[C@]3(C)[C@@H]([C@H](C)CCCC(C)C)CC[C@@]3(C)C2=O)c1C	25 µg/mL (≈ 62.9 µM)	inactive	25 µg/mL (≈ 62.9 µM)	25 µg/mL (≈ 62.9 µM)				
CC(C)CCC[C@@H](C)[C@H]1CC[C@@]2(C)[C@@H](O)[C@@H](N3CC(C)OC(C)C3)CC[C@]12C (mixture of isomers)	25 µg/mL		25 µg/mL	25 µg/mL				
CC(C)CCC[C@@H](C)[C@H]1CC[C@@]2(C)[C@@H](O)[C@@H](NCc3ccc(Cl)cc3Cl)CC[C@]12C	25 µg/mL (≈ 55 µM)		25 µg/mL (≈ 55 µM)	25 µg/mL (≈ 55 µM)				

SMILES	MIC [1]	inhibition [2]	MIC [3]	MIC [4]	IC50 [2]	IC50 [5]	Ratio IC50 [6]	inhibition [7]
CC(C)CCC[C@@H](C)[C@H]1CC[C@@]2(C)[C@H](O)[C@@H](NCc3ccc(Cl)cc3Cl)CC[C@]12C	25 µg/mL (≈ 55 µM)	inactive	25 µg/mL (≈ 55 µM)	25 µg/mL (≈ 55 µM)				
COc1ccc(CN[C@H]2CC[C@]3(C)[C@@H]([C@H](C)CCCC(C)C)CC[C@@]3(C)[C@H]2O)cc1	25 µg/mL (≈ 60.1 µM)		25 µg/mL (≈ 60.1 µM)	25 µg/mL (≈ 60.1 µM)				
CC(C)CCC[C@@H](C)[C@H]1CC[C@@]2(C)[C@@H](O)[C@@H](NCc3cccnc3)CC[C@]12C	25 µg/mL (≈ 64.7 µM)		25 µg/mL (≈ 64.7 µM)	25 µg/mL (≈ 64.7 µM)				
Cc1cccc(N[C@H]2CC[C@]3(C)[C@@H]([C@H](C)CCCC(C)C)CC[C@@]3(C)[C@H]2O)c1C (mixture of isomers)	25 µg/mL		25 µg/mL	25 µg/mL				
CC(C)CCC[C@@H](C)[C@H]1CC[C@@]2(C)C(=O)[C@@H](N(C)C)CC[C@]12C	25 µg/mL (≈ 77.7 µM)	inactive	25 µg/mL (≈ 77.7 µM)	25 µg/mL (≈ 77.7 µM)				
CC(C)CCC[C@@H](C)[C@H]1CC[C@@]2(C)[C@H](O)[C@@H](NCc3cccc(Cl)c3)CC[C@]12C	25 µg/mL (≈ 59.5 µM)	inactive	25 µg/mL (≈ 59.5 µM)	25 µg/mL (≈ 59.5 µM)				
C=CCCCN[C@H]1CC[C@]2(C)[C@@H]([C@H](C)CCCC(C)C)CC[C@@]2(C)[C@@H]1O	25 µg/mL (≈ 68.8 µM)	inactive	25 µg/mL (≈ 68.8 µM)	25 µg/mL (≈ 68.8 µM)				
CCN[C@H]1CC[C@]2(C)[C@@H]([C@H](C)CCCC(C)C)CC[C@@]2(C)[C@H]1O	25 µg/mL (≈ 77.3 µM)		25 µg/mL (≈ 77.3 µM)	25 µg/mL (≈ 77.3 µM)				
CC(C)CCC[C@@H](C)[C@H]1CC[C@@]2(C)[C@H](O)[C@@H](NCc3ccoc3)CC[C@]12C	25 µg/mL (≈ 66.6 µM)	inactive	25 µg/mL (≈ 66.6 µM)	25 µg/mL (≈ 66.6 µM)				
CC(C)CCC[C@@H](C)[C@H]1CC[C@@]2(C)C(=O)[C@@H](N3CCN(C)CC3)CC[C@]12C	25 µg/mL (≈ 66.4 µM)	inactive	25 µg/mL (≈ 66.4 µM)	25 µg/mL (≈ 66.4 µM)				
C=CCCCN[C@H]1CC[C@]2(C)[C@@H]([C@H](C)CCCC(C)C)CC[C@@]2(C)[C@H]1O	25 µg/mL (≈ 68.8 µM)		25 µg/mL (≈ 68.8 µM)	25 µg/mL (≈ 68.8 µM)	0.058 µM	15 µM		
CC(C)CCC[C@@H](C)[C@H]1CC[C@@]2(C)[C@@H](O)[C@@H](N)CC[C@]12C	25 µg/mL (≈ 84.6 µM)		25 µg/mL (≈ 84.6 µM)	25 µg/mL (≈ 84.6 µM)	0.581 µM	11 µM		
CC(C)CCC[C@@H](C)[C@H]1CC[C@@]2(C)[C@@H](O)[C@@H](NCc3ccc(I)o3)CC[C@]12C	25 µg/mL (≈ 49.9 µM)		25 µg/mL (≈ 49.9 µM)	25 µg/mL (≈ 49.9 µM)				
CC/C(=C(\c1ccccc1)c1ccc(OCCN(C)C)cc1)c1ccccc1								Active
CC(C)CCC[C@@H](C)[C@H]1CC[C@@]2(C)[C@@H](O)[C@@H](NCc3cccc(Cl)c3Cl)CC[C@]12C	25 µg/mL (≈ 55 µM)		25 µg/mL (≈ 55 µM)	25 µg/mL (≈ 55 µM)				
CC(C)CCC[C@@H](C)[C@H]1CC[C@@]2(C)[C@@H](O)[C@@H](N(C)C)CC[C@]12C	25 µg/mL (≈ 77.3 µM)		25 µg/mL (≈ 77.3 µM)	25 µg/mL (≈ 77.3 µM)	0.576 µM	17 µM		
CC(C)CCC[C@@H](C)[C@H]1CC[C@@]2(C)[C@H](O)[C@@H](NCc3ccccc3)CC[C@]12C	25 µg/mL (≈ 64.8 µM)	inactive	25 µg/mL (≈ 64.8 µM)	25 µg/mL (≈ 64.8 µM)				
